In ChEMBL document CHEMBL1773027, “Development of new indole-derived neuroprotective agents” (2011) one finds Activity data, which are given here for 5 compounds.

The subject of one test is Brain. Kind of test: Neuroprotective activity against ACR-intoxicated Sprague-Dawley rat brain assessed as appearance of normal neuron at 50 mg/kg, ip administered 10 mins prior to ACR injection 3 days per week for 3 weeks by hematoxylin and eosin staining method relative to ACR group. Further details: dose 50 mg/kg. The class given is functional, organism-based. Summed up: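 After 3 weeks of ACR (50 mg/kg ip, water) plus pretreatment (50 mg/kg ip in 2% Tween 80, 10 min before, 3 days/week), rat brains were fixed in buffered formalin for 1 week. They were then washed in tap water for 24 h, dehydrated through graded alcohol, cleared in xylene and paraffin-embedded. Sections were examined microscopically for neuronal morphology.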

Test [1] concerns Rattus norvegicus. Kind of test: Neuroprotective activity against ACR-intoxicated Sprague-Dawley rat assessed as decrease in malinoaldehyde level in brain at 50 mg/kg, ip administered 10 mins prior to ACR injection 3 days per week for 3 weeks […] relative to control. Further details: scale not given: the % may be the effect or the level left. Conditions: route intraperitoneal. The class given is functional.

In test [2] the test system is Rattus norvegicus. Description: Neuroprotective activity against ACR-intoxicated Sprague-Dawley rat assessed as decrease in GSH level in brain at 50 mg/kg, ip administered 10 mins prior to ACR injection 3 days per week for 3 weeks […] relative to control. It counts as functional. Further details: scale not given: the % may be the effect or the level left. Particulars: route intraperitoneal.

Test [3] relates to Rattus norvegicus. Kind of test: Neuroprotective activity against ACR-intoxicated Sprague-Dawley rat assessed as increase in noradrenaline level in brain at 50 mg/kg, ip administered 10 mins prior to ACR injection 3 days per week for 3 weeks by ELISA relative to control. Particulars: route intraperitoneal. It counts as functional. Summed up:
(§1)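 Female Sprague–Dawley rats (n = 10/group) were injected with ACR 50 mg/kg ip in water, with agent at 50 mg/kg ip in 2% Tween 80 10 min before, 3 days/week for 3 weeks. Brain was homogenized 10% w/v in 50 mM Tris–HCl pH 7.4 with 300 mM sucrose and spun 1800 × g for 10 min at 4 °C. Adrenaline and noradrenaline were measured in the supernatant, as ng/mg protein.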
A general note: An ELISA detects its analyte on a solid surface through an enzyme-linked reagent.

Test [4] relates to Rattus norvegicus. Description: Neuroprotective activity against ACR-intoxicated Sprague-Dawley rat assessed as increase in adrenaline level in brain at 50 mg/kg, ip administered 10 mins prior to ACR injection 3 days per week for 3 weeks by ELISA relative to control. The class given is functional. Conditions: route intraperitoneal. Summed up:
as §1

The subject of test [5] is Rattus norvegicus. Description: Neuroprotective activity against ACR-intoxicated Sprague-Dawley rat assessed as increase in Gpx level in brain at 50 mg/kg, ip administered 10 mins prior to ACR injection 3 days per week for 3 weeks […] relative to control. Conditions: route intraperitoneal. It counts as functional.
For test [6], the system named is Rattus norvegicus. Kind of test: Neuroprotective activity against ACR-intoxicated Sprague-Dawley rat assessed as increase in dopamine level in brain at 50 mg/kg, ip administered 10 mins prior to ACR injection 3 days per week for 3 weeks by spectrofluorimetrically relative to control. It counts as functional. Particulars: route intraperitoneal. Summed up: (§2)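 In this rat model (female Sprague–Dawley, n = 10/group), ACR 50 mg/kg ip in water was preceded by 10 min with agent at 50 mg/kg ip in 2% Tween 80, 3 days/week for 3 weeks. Brain dopamine was determined spectrofluorimetrically and expressed as ng/g tissue.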

The subject of test [7] is Rattus norvegicus. Kind of test: Neuroprotective activity against ACR-intoxicated Sprague-Dawley rat assessed as increase in CK level in brain at 50 mg/kg, ip administered 10 mins prior to ACR injection 3 days per week for 3 weeks by spectrofluorimetrically relative to control. It counts as functional. Particulars: route intraperitoneal. Summed up: (§3)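 Female Sprague–Dawley rats (n = 10/group) were dosed ip with ACR 50 mg/kg (water). Pretreatment was 50 mg/kg ip in 2% Tween 80 given 10 min earlier, 3 days/week for 3 weeks. The brain 10% homogenate (50 mM Tris–HCl pH 7.4, 300 mM sucrose) was centrifuged 1800 × g for 10 min at 4 °C. Supernatant LDH and CK activities were read spectrophotometrically by kit, as U/mg protein.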

The test system of test [8] is Rattus norvegicus. Description: Neuroprotective activity against ACR-intoxicated Sprague-Dawley rat assessed as increase in SOD level in brain at 50 mg/kg, ip administered 10 mins prior to ACR injection 3 days per week for 3 weeks by spectrofluorimetrically relative to control. It counts as functional. Particulars: route intraperitoneal. A digest of the protocol: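 Female Sprague–Dawley rats (160–180 g, n = 10/group) received ACR 50 mg/kg ip in water. Test agents were given at 50 mg/kg ip in 2% Tween 80, 10 min before ACR, 3 days/week for 3 weeks. Brain was homogenized 10% w/v in ice-cold 50 mM Tris–HCl pH 7.4 with 300 mM sucrose and spun 1800 × g for 10 min at 4 °C. Supernatant MDA, GSH, GPx and SOD were read spectrophotometrically by kit and expressed per mg protein (Lowry).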

Test [9] concerns Rattus norvegicus. Kind of test: Neuroprotective activity against ACR-intoxicated Sprague-Dawley rat assessed as decrease in LDH level in brain at 50 mg/kg, ip administered 10 mins prior to ACR injection 3 days per week for 3 weeks by spectrofluorimetrically relative to control. The class given is functional. The arrangement: scale not given: the % may be the effect or the level left. Particulars: route intraperitoneal. Summed up:
as §3

The subject of test [10] is Rattus norvegicus. Kind of test: Neuroprotective activity against ACR-intoxicated Sprague-Dawley rat assessed as increase in GSH level in brain at 50 mg/kg, ip administered 10 mins prior to ACR injection 3 days per week for 3 weeks […] relative to control. It counts as functional. Particulars: route intraperitoneal.
For test [11], the system named is Rattus norvegicus. Kind of test: Neuroprotective activity against ACR-intoxicated Sprague-Dawley rat assessed as decrease in dopamine level in brain at 50 mg/kg, ip administered 10 mins prior to ACR injection 3 days per week for 3 weeks by spectrofluorimetrically relative to control. It counts as functional. The arrangement: scale not given: the % may be the effect or the level left. Conditions: route intraperitoneal. Summed up: as §2

Calls of active or inactive are those of the source. The rule behind the calls is not given here.

Consider `CCOC(=O)c1c(N)cnc(Cc2c[nH]c3ccccc23)c1Nc1ccccc1`, for which the result in the test on Brain was Active. Moreover, the Activity with Rattus norvegicus [1] stood at 10%; in the test on Rattus norvegicus [2] it was 18%; with Rattus norvegicus [3] it was 2%; with Rattus norvegicus [4] it was 14%; in the test with Rattus norvegicus [5], 23%; with Rattus norvegicus [6], 9%. Moreover, the values for the Activity in the test on Rattus norvegicus [7], in the test with Rattus norvegicus [8] and in the test with Rattus norvegicus [9] were 14%, 6% and 20%, respectively.

Turning to `C=NC(Cc1c[nH]c2ccccc12)C(=O)C1C(N)=NNC1N` (centres undefined), in the test with Brain, the result was Active. Also, the Activity in the test with Rattus norvegicus [10] worked out at 9%; in the test with Rattus norvegicus [1], 22%; in the test on Rattus norvegicus [3], 6%; in the test with Rattus norvegicus [4], 15%; with Rattus norvegicus [5], 25%; in the test on Rattus norvegicus [6] it was 15%. In addition, the Activity with Rattus norvegicus [7] was found to be 22%; in the test with Rattus norvegicus [8] it was 12%; with Rattus norvegicus [9], 20%.

On to `O=C(Cc1nnn[nH]1)NC(Cc1c[nH]c2ccccc12)C(=O)O` (centres undefined), for which, in the test with Brain, the outcome was Active. The Activity is 36% in the test on Rattus norvegicus [10]; 26% with Rattus norvegicus [1]; 21% with Rattus norvegicus [3]; 67% with Rattus norvegicus [4]; 50% with Rattus norvegicus [5]; 29% in the test on Rattus norvegicus [6]. The Activity is 64% with Rattus norvegicus [7], 94% with Rattus norvegicus [8] and 35% in the test with Rattus norvegicus [9].

Take `N[C@@H](Cc1c[nH]c2ccccc12)C(=O)O` [TRYPTOPHAN]: the Activity worked out at 9% in the test on Rattus norvegicus [10]; 25% in the test with Rattus norvegicus [1]; 16% with Rattus norvegicus [3]; 17% with Rattus norvegicus [4]; 38% with Rattus norvegicus [5]; 21% in the test on Rattus norvegicus [6]. Moreover, the Activity came out at 27% in the test with Rattus norvegicus [7], 18% in the test on Rattus norvegicus [8] and 35% in the test on Rattus norvegicus [9].

As to `C=NC(Cc1c[nH]c2ccccc12)C(=O)C1C(N)=NC(=N)N=C1N` (centres undefined), the result in the test on Brain was Active. Moreover, the Activity came out at 2% with Rattus norvegicus [11]; 5% in the test on Rattus norvegicus [1]; 18% with Rattus norvegicus [2]; 1% with Rattus norvegicus [3]; 10% in the test with Rattus norvegicus [4]; 1% in the test with Rattus norvegicus [5]. Besides, the Activity in the test on Rattus norvegicus [7] is listed as 7%; with Rattus norvegicus [8], 3%; in the test on Rattus norvegicus [9], 10%.
